The source made the active and inactive calls. The rule behind the calls is not given here.
Columns and labels:
[1] = target: T1, 5-hydroxytryptamine receptor 1A (Rattus norvegicus) (UniProt P19327); test: Displacement of [3H]8-OH-DPAT from 5HT1A receptor in rat frontal cortex membrane at 10 nM; type: cell membranes
T1 sequence (whole entry): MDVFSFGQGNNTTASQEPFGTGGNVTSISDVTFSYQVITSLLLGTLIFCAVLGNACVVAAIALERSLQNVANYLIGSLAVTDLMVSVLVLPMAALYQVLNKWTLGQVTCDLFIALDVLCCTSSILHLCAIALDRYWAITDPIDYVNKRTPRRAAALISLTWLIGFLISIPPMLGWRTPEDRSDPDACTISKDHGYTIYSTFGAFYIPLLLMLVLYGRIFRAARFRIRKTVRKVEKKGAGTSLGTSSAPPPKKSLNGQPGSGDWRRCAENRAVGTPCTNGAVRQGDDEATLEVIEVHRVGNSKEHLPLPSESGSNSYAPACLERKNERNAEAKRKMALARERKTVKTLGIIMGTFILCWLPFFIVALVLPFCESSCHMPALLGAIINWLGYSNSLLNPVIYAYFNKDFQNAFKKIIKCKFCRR
How it was run: (§1)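 Rat tissue homogenized in 50 mM Tris-HCl pH 7.7, washed by repeated 40000g spins with a 10 min 37 °C incubation. Buffer: Tris-HCl, 6.66 mM CaCl2, 16.66 µM pargyline, 0.166% ascorbate. Labelled with 1.5 nM [3H]8-OH-DPAT, 45 min at 25 °C; nonspecific with 10 µM 5-HT. GF/B filtration, then scintillation counting; percent inhibition.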

[2] = target: T2, 5-hydroxytryptamine receptor 7 (Homo sapiens, UniProt P34969); test: Displacement of [3H]LSD from human recombinant 5HT7 receptor expressed in CHO cells; type: cell-based
T2 sequence (P34969 whole entry): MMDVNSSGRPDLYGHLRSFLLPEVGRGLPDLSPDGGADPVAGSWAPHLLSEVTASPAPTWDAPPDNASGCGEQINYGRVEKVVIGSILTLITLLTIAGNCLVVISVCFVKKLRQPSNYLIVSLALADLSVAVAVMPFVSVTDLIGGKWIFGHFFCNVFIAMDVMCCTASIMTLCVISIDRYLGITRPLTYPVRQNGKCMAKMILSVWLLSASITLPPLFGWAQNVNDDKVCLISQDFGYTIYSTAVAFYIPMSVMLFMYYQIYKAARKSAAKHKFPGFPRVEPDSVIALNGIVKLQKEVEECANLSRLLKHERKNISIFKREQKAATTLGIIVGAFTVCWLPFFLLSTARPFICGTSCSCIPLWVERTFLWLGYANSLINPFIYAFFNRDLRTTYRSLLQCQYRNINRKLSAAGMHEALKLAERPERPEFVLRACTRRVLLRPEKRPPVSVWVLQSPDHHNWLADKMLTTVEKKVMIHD
How it was run: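 Cloned human 5-HT7 receptor from CHO cells, labelled with [3H]LSD; nonspecific binding with 25 µM clozapine. Stopped by filtration on PEI-soaked GF/C filters, then scintillation counting. Ki from two displacement curves of nine concentrations each, run in triplicate.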

[3] = target: T1, 5-hydroxytryptamine receptor 1A (Rattus norvegicus); test: Displacement of [3H]8-OH-DPAT from 5HT1A receptor in rat frontal cortex membrane at 0.1 uM; type: cell membranes; how it was run: as §1
Rattus norvegicus = test: Anxiolytic activity in ip dosed Wistar rat assessed as number of punished licks for 5 mins by conflict drinking test; type: functional; conditions: read-out: MED
How it was run: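 Modified Vogel test in male Wistar rats, 160–180 g, water-deprived 48 h and fasted 24 h. Dosed ip 30 min before test. After a 30 s free-drinking period, 600 µA, 0.6 s shocks came through the spout every 20 licks over 5 min. Punished licks counted; minimal effective dose reported.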

Mus musculus = test: Anxiolytic activity in ip dosed NMRI mouse assessed as behavioral activity for 5 mins by light dark assay; type: functional; conditions: read-out: MED
How it was run: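 Male NMRI mice, 25–33 g, kept in a dark room and dosed ip 30 min before test, then placed in the centre of the lit area. Over 5 min, time in each area, transitions, and horizontal and vertical activity were recorded. Minimal effective dose by one-way ANOVA with Duncan's test.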

[4] = target: T2, 5-hydroxytryptamine receptor 7; test: Antagonist activity at human 5HT7A receptor expressed in CHO cells assessed as inhibition of […]-induced cAMP elevation at 10 nM administered before […] challenge; type: functional, cell-based; parameters: scale not given: the % may be the effect or the level left
How it was run: (§2)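 CHO cells stably expressing human 5-HT7A, cultured in F12:DMEM with 5% FCS, seeded 24 h ahead. Compounds from 1 mM DMSO stock (final DMSO 0.1%) preincubated 10 min, then 20 min with 10 nM 5-CT at 37 °C. Cells lysed, cAMP by EIA, normalized to BCA protein. The 5-CT-induced level is taken as 100%; six independent experiments.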

[5] = target: T2, 5-hydroxytryptamine receptor 7; test: Antagonist activity at human 5HT7A receptor expressed in CHO cells assessed as inhibition of […]-induced cAMP elevation at 1 uM; type: functional, cell-based; parameters: scale not given: the % may be the effect or the level left; how it was run: as §2

Structure (SMILES) | Activity [1] [%] | Ki ([2]; read-out: Ki) [nM] | Activity [3] [%] | minimal effective dose (Rattus norvegicus) [mg/kg] | minimal effective dose (Mus musculus) [mg/kg] | Activity [4] | Activity [5] [%] | Ki ([2]; read-out: Log Ki (converted)) [nM]
CCC1(CCCCN2CCN(c3ccc(Cl)c(Cl)c3)CC2)C(=O)Nc2ccccc21 (configuration not stated) | 0 | 0.63 | 11 | > 20 | – | – | – | –
CCC1(CCCN2CCN(c3cccc(Cl)c3)CC2)C(=O)Nc2ccccc21 (configuration not stated) | 57 | 21 | 91 | > 20 | 3 | – | – | –
CCC1(CCCCN2CCN(c3ccc(C)c(Cl)c3)CC2)C(=O)Nc2ccccc21 (configuration not stated) | 0 | 0.66 | 11 | > 20 | – | 40% | > 95 | –
CCC1(CCCCN2CCN(c3cccc(Cl)c3)CC2)C(=O)Nc2cc(F)c(Cl)cc21 (configuration not stated) | – | 9.07 | 16 | 20 | – | – | – | –
CC(C)CC1(CCCCN2CCN(c3cccc(Cl)c3)CC2)C(=O)Nc2ccccc21 (configuration not stated) | – | 1.8 | 12 | 10 | > 10 | inactive | > 95 | –
CCC1(CCCCN2CCN(c3cccc(Cl)c3)CC2)C(=O)Nc2cc(F)ccc21 (configuration not stated) | 11 | 0.67 | 37 | > 20 | – | – | – | –
CCC1(CCCCN2CCN(c3cccc(Cl)c3)CC2)C(=O)Nc2ccc(F)cc21 (configuration not stated) | – | 2.11 | 24 | < 5 | > 10 | – | – | –
CCC1(CCCCN2CCc3ccccc3C2)C(=O)Nc2ccccc21 (configuration not stated) | – | 7.65 | 52 | > 20 | – | – | > 95 | –
CCC1(CCCCN2CCN(c3ccc(F)cc3)CC2)C(=O)Nc2ccccc21 (configuration not stated) | 12 | 0.43 | 10 | 10 | < 1 | – | – | –
CCC1(CCCCN2CCN(c3ccccc3OC)CC2)C(=O)Nc2ccccc21 (configuration not stated) | 28 | 5.38 | 79 | 10 | – | – | – | –
CCC1(CCCCN2CCN(c3ccc(Cl)cc3)CC2)C(=O)Nc2ccc(Cl)cc21 (configuration not stated) | – | 3.72 | 0 | > 20 | – | – | – | –
CCC1(CCCCN2CCN(c3cccc(Cl)c3)CC2)C(=O)Nc2c(Cl)cc(F)cc21 (configuration not stated) | – | 4.75 | 31 | > 20 | > 10 | – | – | –
CCC1(CCCCN2CCN(c3ccc(F)c(Cl)c3)CC2)C(=O)Nc2ccccc21 (configuration not stated) | 0 | 0.6 | 14 | > 20 | – | – | – | –
COc1ccccc1N1CCN(CCCCC23CCCc4cccc(c42)NC3=O)CC1 (configuration not stated) | – | – | – | – | – | – | – | 2.14
CCC1(CCCCN2CCN(c3cccc(Cl)c3)CC2)C(=O)Nc2ccc(Cl)cc21 (configuration not stated) | – | 8.27 | 18 | > 20 | – | – | – | –
CCC1(CCCCN2CCN(c3ccccc3Cl)CC2)C(=O)Nc2ccccc21 (configuration not stated) | 9 | 5.11 | 51 | > 20 | – | – | – | –
CCC1(CCCCN2CCN(c3cccc(Cl)c3)CC2)C(=O)Nc2c(Cl)cc(Cl)cc21 (configuration not stated) | – | 9.46 | 7 | > 20 | – | – | – | –

Structure (SMILES) | Activity [1] [%] | Ki ([2]; read-out: Ki) [nM] | Activity [3] [%] | minimal effective dose (Rattus norvegicus) [mg/kg] | minimal effective dose (Mus musculus) [mg/kg] | Activity [4] | Activity [5] [%] | Ki ([2]; read-out: Log Ki (converted)) [nM]
CCC1(CCCCN2CCN(c3ccc(Cl)cc3)CC2)C(=O)Nc2c(Cl)cc(F)cc21 (configuration not stated) | – | 5.97 | 0 | > 20 | – | – | – | –
CCC1(CCCCN2CCN(c3cccc(OC)c3)CC2)C(=O)Nc2ccccc21 (configuration not stated) | 6 | 2.55 | 33 | > 20 | – | – | – | –
CCC1(CCCCN2CCN(c3ccc(Cl)cc3)CC2)C(=O)Nc2cc(F)c(Cl)cc21 (configuration not stated) | – | 6.99 | 0 | – | – | – | – | –
CCC1(CCCCN2CCN(c3ccccc3)CC2)C(=O)N(C)c2ccccc21 (configuration not stated) | 12 | 33.4 | 42 | 20 | – | – | – | –
CCC1(CCCCN2CCC(C)CC2)C(=O)Nc2ccccc21 (configuration not stated) | – | – | 0 | – | – | – | > 95 | –
CCC1(CCCCN2CCC(c3ccc(F)cc3)CC2)C(=O)Nc2ccccc21 (configuration not stated) | – | 5.3 | 11 | 20 | > 10 | – | – | –
CCC1(CCCCN2CCN(c3ccccc3OC)CC2)C(=O)N(Cc2ccccc2)c2ccccc21 (configuration not stated) | 32 | 6.57 | 86 | > 20 | – | – | – | –
O=C1Nc2ccc(F)cc2C1CCCCN1CCN(c2cccc(Cl)c2)CC1 (configuration not stated) | – | 1.96 | 43 | > 20 | – | – | – | –
CC1CCN(CC[C@H]2CCCN2S(=O)(=O)c2cccc(O)c2)CC1 | – | – | – | – | – | 80% | > 95 | –
CCC1(CCCCN2CCc3sccc3C2)C(=O)Nc2ccccc21 (configuration not stated) | – | 4.31 | 29 | > 20 | > 10 | – | – | –
CCC1(CCCCN2CCN(c3ccc(Cl)cc3)CC2)C(=O)Nc2ccc(F)cc21 (configuration not stated) | – | 2.81 | 9 | > 20 | > 10 | – | – | –
CCC1(CCCCN2CC=C(c3ccc(Cl)cc3)CC2)C(=O)Nc2ccccc21 (configuration not stated) | – | 1.02 | 10 | > 20 | – | inactive | > 95 | –
CCC1(CCCCN2CCN(c3ccc(F)cc3)CC2)C(=O)Nc2ccc(F)cc21 (configuration not stated) | – | 1.5 | 7 | > 20 | – | – | – | –
CCC1(CCCCN2CCN(c3ccc(OC)cc3)CC2)C(=O)Nc2ccccc21 (configuration not stated) | 3 | 25.4 | 24 | > 20 | – | – | – | –
CCC1(CCCCN2CCN(c3ccccc3)CC2)C(=O)Nc2ccccc21 (configuration not stated) | 6 | 2.07 | 26 | 10 | – | – | – | –
CCC1(CCCCCN2CCN(c3ccc(Cl)cc3)CC2)C(=O)Nc2ccccc21 (configuration not stated) | 0 | 1.24 | 11 | > 20 | – | – | – | –
CCC1(CCCCN2CC=C(c3ccc(F)cc3)CC2)C(=O)Nc2ccccc21 (configuration not stated) | – | 1.19 | 19 | 20 | – | – | > 95 | –

Reference: ChEMBL document CHEMBL1144747, “(Phenylpiperazinyl-butyl)oxindoles as selective 5-HT7 receptor antagonists” (J Med Chem, 2008)
